Each block holds one molecule with its values, some of them ahead of it. Calls of active or inactive are those of the source. The rule behind the calls is not given here.
How the values were obtained:
[1] = biological target: T1, Diacylglycerol O-acyltransferase 1 (Mus musculus, UniProt Q9Z2A7); experiment: Inhibition of mouse recombinant DGAT1 expressed in Sf9 cells
T1 sequence (Q9Z2A7 whole entry): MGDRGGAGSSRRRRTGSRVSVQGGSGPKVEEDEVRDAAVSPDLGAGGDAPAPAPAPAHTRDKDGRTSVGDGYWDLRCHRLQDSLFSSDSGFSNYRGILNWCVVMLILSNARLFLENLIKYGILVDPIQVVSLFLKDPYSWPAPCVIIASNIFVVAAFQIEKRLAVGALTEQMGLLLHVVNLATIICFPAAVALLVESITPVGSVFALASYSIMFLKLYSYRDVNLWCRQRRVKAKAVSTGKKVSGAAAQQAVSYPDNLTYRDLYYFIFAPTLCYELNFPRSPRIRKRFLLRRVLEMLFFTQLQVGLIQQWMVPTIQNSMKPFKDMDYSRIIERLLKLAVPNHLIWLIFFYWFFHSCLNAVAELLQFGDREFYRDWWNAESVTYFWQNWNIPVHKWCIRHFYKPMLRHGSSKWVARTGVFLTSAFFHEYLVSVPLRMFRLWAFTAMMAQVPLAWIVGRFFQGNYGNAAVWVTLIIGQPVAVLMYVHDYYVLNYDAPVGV

[2] = Plasma clearance in dog at 2.5 mg/kg, iv; type: ADME, organism-based, Canis lupus familiaris; design: dose 2.5 mg/kg, route intravenous
Method in brief: (§1)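 Single-dose pharmacokinetics given iv or orally to mouse (10 mg/kg), rat (5 mg/kg) and dog (2.5 mg/kg). Half-life, Cmax, AUC, plasma clearance, volume of distribution and oral bioavailability were derived from plasma levels. Values are means, n = 3 unless stated otherwise.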

[3] = Half life in rat at 5 mg/kg, iv; type: ADME, organism-based; design: dose 5 mg/kg, route intravenous; conditions: in vivo; method in brief: as §1
[4] = biological target: T2, Diacylglycerol O-acyltransferase 1 (Homo sapiens, UniProt O75907); experiment: Inhibition of human recombinant DGAT1 expressed in Sf9 cells
T2 sequence (O75907 whole entry): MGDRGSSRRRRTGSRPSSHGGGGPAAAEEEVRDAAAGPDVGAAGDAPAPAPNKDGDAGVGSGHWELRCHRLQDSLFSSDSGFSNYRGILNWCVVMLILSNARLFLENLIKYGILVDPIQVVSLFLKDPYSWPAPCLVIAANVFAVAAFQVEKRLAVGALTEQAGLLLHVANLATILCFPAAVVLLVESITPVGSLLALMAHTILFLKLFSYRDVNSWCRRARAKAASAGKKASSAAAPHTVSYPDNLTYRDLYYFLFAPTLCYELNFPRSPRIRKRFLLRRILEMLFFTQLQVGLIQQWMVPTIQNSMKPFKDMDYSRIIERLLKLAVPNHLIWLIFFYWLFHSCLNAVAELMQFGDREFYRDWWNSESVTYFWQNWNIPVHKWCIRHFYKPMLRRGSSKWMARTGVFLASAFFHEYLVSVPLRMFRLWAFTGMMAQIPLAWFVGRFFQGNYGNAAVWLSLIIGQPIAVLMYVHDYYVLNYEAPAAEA

[5] = Oral bioavailability in rat at 5 mg/kg; type: ADME, organism-based; conditions: in vivo; method in brief: as §1
[6] = AUC in dog at 2.5 mg/kg, po; type: ADME, organism-based, Canis lupus familiaris; design: dose 2.5 mg/kg, route oral; conditions: plasma; method in brief: as §1
[7] = Half life in dog at 2.5 mg/kg, po; type: ADME, organism-based, Canis lupus familiaris; design: dose 2.5 mg/kg, route oral; conditions: in vivo; method in brief: as §1
[8] = biological target: T3, Sterol O-acyltransferase 1 (Homo sapiens) (UniProt P35610); experiment: Inhibition of human ACAT1
T3 sequence (whole entry): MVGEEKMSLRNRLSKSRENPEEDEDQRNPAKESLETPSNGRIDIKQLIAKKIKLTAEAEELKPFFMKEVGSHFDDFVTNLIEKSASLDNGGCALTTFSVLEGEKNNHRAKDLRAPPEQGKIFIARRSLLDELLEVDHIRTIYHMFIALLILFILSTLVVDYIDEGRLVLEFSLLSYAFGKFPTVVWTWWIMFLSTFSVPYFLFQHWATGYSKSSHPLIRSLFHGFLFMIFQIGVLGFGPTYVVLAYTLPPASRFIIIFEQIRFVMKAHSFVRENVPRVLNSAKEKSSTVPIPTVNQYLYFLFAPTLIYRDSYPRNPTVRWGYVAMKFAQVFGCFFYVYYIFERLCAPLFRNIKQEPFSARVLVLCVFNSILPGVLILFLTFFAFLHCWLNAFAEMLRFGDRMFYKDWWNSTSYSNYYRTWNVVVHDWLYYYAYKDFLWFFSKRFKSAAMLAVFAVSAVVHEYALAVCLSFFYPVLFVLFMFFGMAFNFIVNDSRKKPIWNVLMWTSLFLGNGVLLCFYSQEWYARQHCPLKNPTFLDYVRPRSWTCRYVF

Mus musculus [9] = experiment: Decrease in body weight in DIO C57BL/6J mouse at 3 mg/kg, po bid after 14 days
[10] = Volume of distribution at terminal phase in rat at 5 mg/kg, iv; type: ADME, organism-based; design: dose 5 mg/kg, route intravenous; conditions: in vivo, read-out: Vbeta; method in brief: as §1
[11] = Cmax in C57BL/6J mouse at 3 mg/kg, po after 1 hr; type: ADME, organism-based; design: dose 3 mg/kg, route oral; conditions: in vivo
Method in brief: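 On day 28 of oral dosing at 3 mg/kg bid in DIO mice, plasma drug concentration was measured at 1 h (n = 3) and 17 h (n = 9) after the final dose. Mean ± SEM.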

Mus musculus [12] = experiment: Reduction of chylomicron-derived serum triglyceride level in acute lipid challenged DIO C57BL/6J mouse at 3 mg/kg, po; type: functional; design: scale not given: the % may be the effect or the level left
Method in brief: (§2)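 DIO mice were dosed orally at 0.3, 3 or 30 mg/kg: bid on days 1–2, fasted overnight, then dosed once on day 3. One hour after the final dose a corn oil bolus was given by gavage, and plasma triglycerides were measured 1 h later. Percent inhibition for the 0.3 and 3 mg/kg doses is relative to the 30 mg/kg dose. Mean ± SEM, n = 9.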

[13] = biological target: T4, Sterol O-acyltransferase 2 (Homo sapiens) (UniProt O75908); experiment: Inhibition of human ACAT2
T4 sequence (whole entry): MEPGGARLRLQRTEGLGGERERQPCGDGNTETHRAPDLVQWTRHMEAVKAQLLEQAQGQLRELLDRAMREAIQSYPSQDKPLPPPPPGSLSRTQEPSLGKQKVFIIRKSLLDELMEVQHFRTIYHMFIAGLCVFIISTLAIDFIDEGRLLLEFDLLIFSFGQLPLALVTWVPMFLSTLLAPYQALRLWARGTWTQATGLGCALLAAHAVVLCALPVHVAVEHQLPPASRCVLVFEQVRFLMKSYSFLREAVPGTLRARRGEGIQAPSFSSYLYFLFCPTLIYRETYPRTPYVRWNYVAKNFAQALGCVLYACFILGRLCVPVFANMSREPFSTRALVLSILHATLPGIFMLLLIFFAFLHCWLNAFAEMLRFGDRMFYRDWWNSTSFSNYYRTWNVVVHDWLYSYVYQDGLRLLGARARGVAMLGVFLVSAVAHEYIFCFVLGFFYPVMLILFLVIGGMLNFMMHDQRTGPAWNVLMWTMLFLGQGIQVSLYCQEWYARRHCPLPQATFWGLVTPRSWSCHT

[14] = AUC in DIO mouse at 10 mg/kg, po; type: ADME, organism-based; design: dose 10 mg/kg, route oral; conditions: plasma; method in brief: as §1
[15] = Cmax in rat at 5 mg/kg, po; type: ADME, organism-based; design: dose 5 mg/kg, route oral; conditions: in vivo; method in brief: as §1
[16] = Volume of distribution at terminal phase in dog at 2.5 mg/kg, iv; type: ADME, organism-based, Canis lupus familiaris; design: dose 2.5 mg/kg, route intravenous; conditions: in vivo, read-out: Vbeta; method in brief: as §1
[17] = Plasma clearance in rat at 5 mg/kg, iv; type: ADME, organism-based; design: dose 5 mg/kg, route intravenous; method in brief: as §1
Mus musculus [18] = experiment: Increase in liver triglyceride level in DIO C57BL/6J mouse at 3 mg/kg, po after 28 days; type: ADME, organism-based; design: dose 3 mg/kg, route oral; conditions: in vivo, 672 h
Method in brief: (§3)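 DIO mice on high-fat diet were dosed orally for four weeks at 3 mg/kg bid in 1% Tween-80/water, or a reference at 10 mg/kg qd. Liver triglycerides were determined on day 28 only. Mean ± SEM, n = 9, compared with vehicle.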

Mus musculus [19] = experiment: Decrease in liver triglyceride level in DIO C57BL/6J mouse at 3 mg/kg, po after 28 days; type: functional; method in brief: as §3
[20] = AUC in dog at 2.5 mg/kg, iv; type: ADME, organism-based, Canis lupus familiaris; design: dose 2.5 mg/kg, route intravenous; conditions: plasma; method in brief: as §1
[21] = AUC in rat at 5 mg/kg, iv; type: ADME, organism-based; design: dose 5 mg/kg, route intravenous; conditions: plasma; method in brief: as §1
[22] = Oral bioavailability in dog at 2.5 mg/kg; type: ADME, organism-based, Canis lupus familiaris; conditions: in vivo; method in brief: as §1
[23] = biological target: T5, Diacylglycerol O-acyltransferase 2 (Mus musculus) (UniProt Q9DCV3); experiment: Inhibition of mouse DGAT2
T5 sequence (whole entry): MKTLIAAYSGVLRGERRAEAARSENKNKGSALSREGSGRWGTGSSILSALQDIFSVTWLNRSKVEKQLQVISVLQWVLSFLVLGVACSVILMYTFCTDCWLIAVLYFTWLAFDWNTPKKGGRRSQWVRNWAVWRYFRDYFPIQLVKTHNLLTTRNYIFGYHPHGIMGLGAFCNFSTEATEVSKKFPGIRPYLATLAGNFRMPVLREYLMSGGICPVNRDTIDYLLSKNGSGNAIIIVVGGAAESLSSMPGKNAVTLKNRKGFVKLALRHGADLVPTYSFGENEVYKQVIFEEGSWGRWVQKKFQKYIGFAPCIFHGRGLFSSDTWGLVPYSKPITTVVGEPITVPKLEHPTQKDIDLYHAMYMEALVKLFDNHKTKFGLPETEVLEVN

Mus musculus [24] = experiment: Reduction of chylomicron-derived serum triglyceride level in acute lipid challenged DIO C57BL/6J mouse at 30 mg/kg, po; type: functional; design: scale not given: the % may be the effect or the level left; method in brief: as §2
Mus musculus [25] = experiment: Decrease in body weight in DIO C57BL/6J mouse at 3 mg/kg, po bid after 7 days; type: functional, organism-based; design: dose 3 mg/kg
Method in brief: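 DIO mice kept on high-fat diet ad libitum were dosed orally for four weeks, either 3 mg/kg bid in 1% Tween-80/water or a reference at 10 mg/kg qd, alongside a vehicle group. Body weight was measured on days 1, 5, 7, 14 and 27 and expressed as change in grams from day zero. Mean ± SEM, n = 9, compared with vehicle.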

[26] = Half life in DIO mouse at 10 mg/kg, po; type: ADME, organism-based; design: dose 10 mg/kg, route oral; conditions: in vivo; method in brief: as §1
[27] = AUC in rat at 5 mg/kg, po; type: ADME, organism-based; design: dose 5 mg/kg, route oral; conditions: plasma; method in brief: as §1
[28] = Half life in rat at 5 mg/kg, po; type: ADME, organism-based; design: dose 5 mg/kg, route oral; conditions: in vivo; method in brief: as §1
[29] = Cmax in DIO mouse at 10 mg/kg, po; type: ADME, organism-based; design: dose 10 mg/kg, route oral; conditions: in vivo; method in brief: as §1
Mus musculus [30] = experiment: Reduction of chylomicron-derived serum triglyceride level in acute lipid challenged DIO C57BL/6J mouse at 0.3 mg/kg, po; type: functional; design: scale not given: the % may be the effect or the level left; method in brief: as §2
[31] = Cmax in dog at 2.5 mg/kg, po; type: ADME, organism-based, Canis lupus familiaris; design: dose 2.5 mg/kg, route oral; conditions: in vivo; method in brief: as §1
[32] = Half life in dog at 2.5 mg/kg, iv; type: ADME, organism-based, Canis lupus familiaris; design: dose 2.5 mg/kg, route intravenous; conditions: in vivo; method in brief: as §1

- IC50 [1]: 24 nM
- clearance [2]: 3.83 mL/min/kg
- half-life [3]: 3.9 h
- IC50 [4]: 7 nM
- bioavailability [5]: 55.2%
- AUC [6]: 5500 ng·h/mL
- half-life [7]: 3.6 h
- Activity [8]: inactive
- Vd [10]: 0.21 L/kg
- Cmax [11]: 910 ng/mL
- Activity [13]: inactive
- AUC [14]: 15200 ng·h/mL
- Cmax [15]: 8530 ng/mL
- Vd [16]: 1.21 L/kg
- clearance [17]: 0.667 mL/min/kg
- Activity (Mus musculus [18]): 88 mg/dL
- AUC [20]: 11100 ng·h/mL
- AUC [21]: 145000 ng·h/mL
- bioavailability [22]: 49.2%
- Activity [23]: inactive
- half-life [26]: 6.5 h
- AUC [27]: 80200 ng·h/mL
- half-life [28]: 2.7 h
- Cmax [29]: 3510 ng/mL
- Cmax [31]: 2470 ng/mL
- half-life [32]: 3.3 h
SMILES: O=C(Nc1ccccc1)Nc1ccc(-c2ccc(C(=O)[C@@H]3CCC[C@H]3C(=O)O)cc2)cc1
- Activity (Mus musculus [9]): Active
- Activity (Mus musculus [12]): 93%
- Activity (Mus musculus [19]): 53.5 mg/dL
- Activity (Mus musculus [24]): 100%
- Activity (Mus musculus [25]): Active
- Activity (Mus musculus [30]): 73%

- IC50 [1]: 39 nM
SMILES: O=C(Nc1ccc(-c2ccc(C(=O)[C@@H]3CCC[C@H]3C(=O)O)cc2)cc1)Nc1cccc(F)c1

- IC50 [1]: 16 nM
SMILES: O=C(Nc1ccc(-c2ccc(C(=O)[C@@H]3CCC[C@H]3C(=O)O)cc2)cc1)Nc1ccccc1C(F)(F)F

Reference: ChEMBL document CHEMBL1140730, “Validation of diacyl glycerolacyltransferase I as a novel target for the treatment of obesity and dyslipidemia using a potent and selective small molecule inhibitor” (J Med Chem, 2008)
